Data set [1] has as its system Splenocyte. The data set can be described thus: Immunomodulatory activity in BALB/c mouse splenocytes assessed as inhibition of concanavalin A-induced lymphocyte proliferation by measuring [methyl-3H]-thymidine uptake at 50 uM after 48 hrs. The class given is functional. The procedure, abridged:
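BALB/c splenocytes (5×10⁶ cells/well) in DMEM, triplicate, with concanavalin A (2 μg mL⁻¹) ± compound 48 h at 37 °C, 5% CO₂, then 1 μCi [methyl-³H]thymidine for 12 h; inhibition from thymidine uptake relative to control; dexamethasone positive control.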

Data set [2] can be described thus: Cytotoxicity against mouse J774 macrophages after 72 hrs by Alamar Blue assay. The class given is cell-based. Background: Resazurin is reduced to fluorescent resorufin, in cell work by metabolically active cells.
For data set [3], the system named is Splenocyte. The data set can be described thus: Antiinflammatory activity in BALB/c mouse splenocytes assessed as increase of IL-10 level at 11 uM after 24 to 48 hrs by cytometric bead array method. The class given is functional, cell-based. In short, it runs like this:
(§1)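 Splenocytes from female BALB/c mice (6–8 weeks) isolated on Ficoll-Paque (1.076 g/mL), viability >98% by trypan blue; cultured with 11 μM compound for 24 and 48 h. Supernatant cytokines measured by cytometric bead array on flow cytometer; two independent experiments in triplicate.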

Data set [4] relates to Splenocyte. The data set can be described thus: Antiinflammatory activity in BALB/c mouse splenocytes assessed as inhibition of IL-2 level at 11 uM after 24 to 48 hrs by cytometric bead array method. The class given is functional, cell-based. The procedure, abridged:
as §1

Data set [5] concerns Splenocyte. The data set can be described thus: Antiinflammatory activity in BALB/c mouse splenocytes assessed as inhibition of TNFalpha level at 11 uM after 24 to 48 hrs by cytometric bead array method. In kind it is functional, cell-based. In short, it runs like this:
as §1

The subject of data set [6] is Splenocyte. The data set can be described thus: Antiinflammatory activity in BALB/c mouse splenocytes assessed as decrease of IL-6 level at 11 uM after 24 hrs by cytometric bead array method. The class given is functional, cell-based. The procedure, abridged:
as §1

The subject of data set [7] is Splenocyte. The data set can be described thus: Antiinflammatory activity in BALB/c mouse splenocytes assessed as increase of IL-4 level at 11 uM after 24 to 48 hrs by cytometric bead array method. The class given is functional, cell-based. In short, it runs like this: as §1
Data set [8] concerns Splenocyte. The data set can be described thus: Antiinflammatory activity in BALB/c mouse splenocytes assessed as inhibition of IFNgamma level at 11 uM after 24 to 48 hrs by cytometric bead array method. In kind it is functional, cell-based. The procedure, abridged: as §1
The test system of data set [9] is Splenocyte. The data set can be described thus: Antiinflammatory activity in BALB/c mouse splenocytes assessed as inhibition of IFNgamma-induced nitric oxide production at 11 uM after 24 to 48 hrs by Griess method. In kind it is functional, cell-based. On the technique in general: Nitrite, measured by Griess reagent, commonly stands in for NO production.
Data set [10] relates to Mus musculus. The data set can be described thus: Acute toxicity in Swiss mouse assessed as occurence of irritability at 2000 mg/kg, po after 1 hr. In kind it is organism-based. Conditions: in vivo. The procedure, abridged: (§2)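 Fixed-dose stepwise procedure following OECD acute oral toxicity guidelines; groups of 3 Swiss Mus musculus mice (20–35 g) dosed orally at 2000 mg kg⁻¹ and observed for clinical signs of pain, suffering and impending death. Test run in duplicate. Animals kept at 22 ± 3 °C, 12 h light/dark, free food and water.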

Data set [11] relates to Mus musculus. The data set can be described thus: Acute toxicity in Swiss mouse assessed as occurence of ptosis at 2000 mg/kg, po after 1 hr. In kind it is organism-based. Conditions: in vivo. The procedure, abridged: as §2
Data set [12] concerns Mus musculus. The data set can be described thus: Acute toxicity in Swiss mouse assessed as effect on blood cell levels at 2000 mg/kg, po (reference value: 13.0 +/- 0.9 10^6/mm3). The class given is organism-based. Conditions: in vivo.
For data set [13], the system named is Mus musculus. The data set can be described thus: Acute toxicity in Swiss mouse assessed as effect on hemoglobin levels at 2000 mg/kg, po (reference value: 14.5 +/- 0.6 g/dl). In kind it is organism-based. The settings on record: in vivo.
In data set [14] the test system is Mus musculus. The data set can be described thus: Acute toxicity in Swiss mouse assessed as effect on hematocrit levels at 2000 mg/kg, po (reference value: 74.7 +/- 6.05%). In kind it is organism-based. Conditions: in vivo.
Data set [15] relates to Mus musculus. The data set can be described thus: Acute toxicity in Swiss mouse assessed as effect on mean corpuscular volume at 2000 mg/kg, po (reference value: 57.3 +/- 3.01 […]). The class given is organism-based. Conditions: in vivo.
For data set [16], the system named is Mus musculus. The data set can be described thus: Acute toxicity in Swiss mouse assessed as effect on mean corpuscular hemoglobin level at 2000 mg/kg, po (reference value: 11.16 +/- 0.53 pg). The class given is organism-based. Conditions: in vivo.
Data set [17] concerns Mus musculus. The data set can be described thus: Acute toxicity in Swiss mouse assessed as effect on mean corpuscular hemoglobin concentration level at 2000 mg/kg, po (reference value: 19.5 +/- 0.94%). The class given is organism-based. Conditions: in vivo.
The test system of data set [18] is Mus musculus. The data set can be described thus: Acute toxicity in Swiss mouse assessed as effect on leukocyte level at 2000 mg/kg, po (reference value: 10.8 +/- 6.25 10^3/mm3). The settings on record: in vivo. In kind it is organism-based.
Data set [19] relates to Mus musculus. The data set can be described thus: Acute toxicity in Swiss mouse assessed as mortality at 2000 mg/kg, po. The class given is organism-based. The settings on record: in vivo. The procedure, abridged:
as §2

The subject of data set [20] is Mus musculus. The data set can be described thus: Antiinflammatory activity in carrageenan-induced Swiss mouse assessed as inhibition of paw edema at 60 mg/kg, po pretreated for 1 hr followed by carrageenan challenge measured after 6 hrs by plethysmometric method. In kind it is functional.
The subject of data set [21] is Mus musculus. The data set can be described thus: Antiinflammatory activity in carrageenan-induced Swiss mouse assessed as inhibition of paw edema at 15 mg/kg, po pretreated for 1 hr followed by carrageenan challenge measured after 6 hrs by plethysmometric method. The class given is functional.
Data set [22] has as its system Mus musculus. The data set can be described thus: Antiinflammatory activity in carrageenan-induced Swiss mouse assessed as inhibition of paw edema at 30 mg/kg, po pretreated for 1 hr followed by carrageenan challenge measured after 1 hr by plethysmometric method. The class given is functional.
Data set [23] relates to Mus musculus. The data set can be described thus: Antiinflammatory activity in carrageenan-induced Swiss mouse assessed as inhibition of paw edema at 30 mg/kg, po pretreated for 1 hr followed by carrageenan challenge measured after 5 hrs by plethysmometric method. The class given is functional.
Data set [24] relates to Mus musculus. The data set can be described thus: Antiinflammatory activity in carrageenan-induced Swiss mouse assessed as inhibition of paw edema at 60 mg/kg, po pretreated for 1 hr followed by carrageenan challenge measured after 1 hr by plethysmometric method. The class given is functional.
Data set [25] concerns the target T1, Prostaglandin G/H synthase 1 (Ovis aries, UniProt P05979).
T1 sequence (P05979 whole entry): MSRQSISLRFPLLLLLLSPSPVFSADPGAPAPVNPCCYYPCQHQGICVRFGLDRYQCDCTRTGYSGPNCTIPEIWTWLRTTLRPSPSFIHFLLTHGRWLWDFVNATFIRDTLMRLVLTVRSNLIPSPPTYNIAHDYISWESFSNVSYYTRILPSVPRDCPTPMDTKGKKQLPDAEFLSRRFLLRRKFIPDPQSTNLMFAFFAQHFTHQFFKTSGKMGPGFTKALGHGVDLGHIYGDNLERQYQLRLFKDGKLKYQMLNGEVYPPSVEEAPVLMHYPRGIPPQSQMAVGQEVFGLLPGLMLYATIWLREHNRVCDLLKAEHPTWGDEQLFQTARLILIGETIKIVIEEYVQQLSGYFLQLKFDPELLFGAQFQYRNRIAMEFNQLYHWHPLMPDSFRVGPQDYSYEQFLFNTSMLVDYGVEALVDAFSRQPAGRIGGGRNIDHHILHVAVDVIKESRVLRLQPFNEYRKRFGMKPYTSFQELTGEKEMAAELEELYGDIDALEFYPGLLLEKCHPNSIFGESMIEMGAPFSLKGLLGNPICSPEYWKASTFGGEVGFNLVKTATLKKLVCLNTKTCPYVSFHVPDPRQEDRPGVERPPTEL
The data set can be described thus: Inhibition of ovine COX-1 using arachidonic acid as substrate preincubated for 5 mins followed by substrate addition measured after 1 hr.

Data set [26] has as its target T2, Prostaglandin G/H synthase 2 (Homo sapiens, UniProt P35354).
T2 sequence (P35354 whole entry): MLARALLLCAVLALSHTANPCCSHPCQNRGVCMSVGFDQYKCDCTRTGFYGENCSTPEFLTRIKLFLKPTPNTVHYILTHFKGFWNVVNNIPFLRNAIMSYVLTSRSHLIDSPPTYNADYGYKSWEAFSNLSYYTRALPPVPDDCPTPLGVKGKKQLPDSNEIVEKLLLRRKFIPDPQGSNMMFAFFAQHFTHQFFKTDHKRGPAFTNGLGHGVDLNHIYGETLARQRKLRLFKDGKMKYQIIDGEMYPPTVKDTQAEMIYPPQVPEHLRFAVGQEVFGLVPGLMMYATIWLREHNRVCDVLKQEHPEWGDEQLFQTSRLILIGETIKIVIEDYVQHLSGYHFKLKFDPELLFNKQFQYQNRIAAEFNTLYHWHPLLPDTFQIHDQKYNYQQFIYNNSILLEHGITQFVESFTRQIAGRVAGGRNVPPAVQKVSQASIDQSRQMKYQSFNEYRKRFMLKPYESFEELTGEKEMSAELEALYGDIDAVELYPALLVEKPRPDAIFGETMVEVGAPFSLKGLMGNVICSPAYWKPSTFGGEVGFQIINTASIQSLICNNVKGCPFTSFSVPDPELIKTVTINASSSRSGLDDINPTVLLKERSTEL
The data set can be described thus: Inhibition of recombinant N-terminal His6-tagged human COX-2 expressed in Baculovirus infected Sf21 cells using arachidonic acid as substrate preincubated for 5 mins followed by substrate addition measured after 1 hr. The class given is cell-based.

Data set [27] in a line: Selectivity index, ratio of IC50 for ovine COX-1 to IC50 for recombinant N-terminal His6-tagged human COX-2. The procedure, abridged:
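COX-1 or COX-2 in 100 mM Tris-HCl pH 8.0 with hematin, compound (in DMSO, 1.5–100 μM) preincubated 5 min at room temperature; started with arachidonic acid plus TMPD, absorbance at 610 nm after 1 h; triplicate; IC50 calculated, selectivity index from COX-1 and COX-2 IC50s.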

The text below walks through data of ChEMBL document CHEMBL4270658, “Synthesis, in vitro and in vivo biological evaluation, COX-1/2 inhibition and molecular docking study of indole-N-acylhydrazone derivatives” (Bioorg Med Chem, 2018).

As a reminder, the inhibition is the share of the control response that was lost under treatment. By CC50 is commonly meant the concentration that lowers cell viability or growth by half. A lower CC50 goes with harm at low concentration. By inhibition in vivo is commonly meant how much of the control response was suppressed. For orientation: IC50 means the point on the concentration scale where inhibition reaches its midpoint.

Calls of active or inactive are those of the source. The rule behind the calls is not given here.

In the case of `N#CCC(=O)N/N=C/c1c[nH]c2ccc(C#N)cc12`, the inhibition at 50 µM in the data set with Splenocyte [1] came out at 25.7%. Moreover, the CC50 at 72 h in data set [2] stood at 69.4 µM.

Consider `N#CCC(=O)N/N=C/c1c[nH]c2ccccc12`, for which the outcome with Splenocyte [3] and in the data set on Splenocyte [7] was Active. Also, the inhibition at 50 µM in the data set with Splenocyte [1] came out at 50.7%. Also, in data set [2], it took 150 µM to reach half-maximal cytotoxicity (CC50 at 72 h). The inhibition entry with Splenocyte [4], in the data set with Splenocyte [8] and with Splenocyte [9] was “Active” each time. Further, the inhibition result in the data set on Splenocyte [5] is “inactive”. Further, the outcome with Splenocyte [6] was inactive. Besides, the Activity result in the data set on Mus musculus [10] was “Non-Toxic”; with Mus musculus [11] it was “Non-Toxic”; with Mus musculus [12] it was 8.1 ×10⁶ /mm3; in the data set with Mus musculus [13], 13.6 g/dL; in the data set with Mus musculus [14], 42.5%; in the data set with Mus musculus [15], 51.5 fL. In addition, the Activity in the data set with Mus musculus [16] is 17.05 pg; with Mus musculus [17], 33.8%; in the data set on Mus musculus [18], 3.6 ×10³ /mm3; in the data set on Mus musculus [19], “Non-Toxic”. Further, the results for the inhibition in vivo at 60 mg/kg in the data set on Mus musculus [20] and with Mus musculus [24] were 92.5% and 74.3%, respectively. For the same compound, in the data set on Mus musculus [21], the inhibition in vivo at 15 mg/kg was 67%. In addition, the results for the inhibition in vivo at 30 mg/kg with Mus musculus [22] and in the data set on Mus musculus [23] were 88.9% and 100%, respectively. The figures for the IC50 in data set [25] and in data set [26] were 1.54 µM and 1.02 µM, respectively. In addition, the Ratio IC50 in [27] amounted to 1.51.

Take `C[C@@H]1C[C@H]2[C@@H]3CCC4=CC(=O)C=C[C@]4(C)[C@@]3(F)[C@@H](O)C[C@]2(C)[C@@]1(O)C(=O)CO` [DEXAMETHASONE]: in the data set with Splenocyte [1], the inhibition at 50 µM came out at 74.6%.

In the case of `N#CCC(=O)N/N=C/c1c[nH]c2ccc(Cl)cc12`, the inhibition at 50 µM with Splenocyte [1] came out at 1.8%. Further, the midpoint of cytotoxicity in data set [2], the CC50 at 72 h, lay at 76.9 µM.

Regarding `N#CCC(=O)N/N=C/c1c[nH]c2ncccc12`, the inhibition at 50 µM in the data set on Splenocyte [1] amounted to 52.4%. Also, in [2], the CC50 at 72 h came to 107 µM.

As to `COc1ccc2[nH]cc(/C=N/NC(=O)CC#N)c2c1`, in the data set with Splenocyte [1], the inhibition at 50 µM was 43.7%. The compound also showed a CC50 at 72 h in data set [2] of 101 µM.
